Like-named read-outs stand apart in the source and are kept apart here.
Columns and labels:
[1] = format: in vivo, human
In short: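 Healthy male and post-menopausal female volunteers self-dosed intranasally. Male: 100 IU (10 IU/puff, 5 puffs per nostril, alternating), then 20 IU (1 puff per nostril) after one-week washout. Female: 100 IU (50 IU/puff) compounded metered spray. Serum (male), urine and saliva were sampled baseline to 120–240 min and frozen at −80°C. Samples were C18 SPE-extracted with OT-d5 internal standard and analysed by orbitrap targeted SIM (m/z 562.25503); urine was creatinine-adjusted.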

[2] = OT stability in human serum; format: in vitro ADME; details: added to human serum; 4°C or room temperature (23°C); up to 24 hours; LCMS
In short: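 OT and OT-d5 were added to human serum and held at room temperature (~23°C) or 4°C for 24 h. Levels were compared with pre-incubation values. Serum (500 µL) was spiked with OT-d5, acidified with 4% phosphoric acid, then C18 SPE-purified. Quantitation was by HRAM orbitrap LCMS in positive heated ESI targeted SIM mode.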

OT stability in water = format: physicochemical; details: spiked 9.9, 24.8, 154 and 385 ng/mL in water; 10°C; up to 5 days; LCMS
In short: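 Water was spiked with OT and OT-d5 at final 9.9, 24.8, 154 and 385 ng/mL and held at 10°C for variable times, matching the urine spikes. OT and OT-d5 levels were quantitated by HRAM orbitrap LCMS (positive heated ESI, targeted SIM). Means and standard deviation were reported.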

[3] = OT stability in human urine; format: in vitro ADME; details: human urine spiked 9.9-385 ng/mL; 10°C; up to 5 days; LCMS
[4] = plasma from men and non-pregnant women; 60 minute incubation at 37°C; cited from earlier work
[5] = healthy volunteer, n=1, 100 IU intranasal (OxyLuv), saliva
[6] = male, human, serum, inhaled or intranasal, 100 IU

Row | time after the peak at which levels decreased to below detection limits ([1]; 2 volunteers, 20 IU or 100 IU intranasal, serum, urine, saliva, summary) [h] | time of peak levels in serum, urine and saliva after each dose ([1]; 2 volunteers, 20 IU or 100 IU intranasal, summary over matrices) [min] | time of elimination of saliva OT to levels below LLOD ([1]; after intranasal OT, saliva, LLOD 10 pg/mL) [h] | time of peak saliva OT level ([1]; healthy volunteer, n=1, 20 IU intranasal (OxyLuv), saliva) [min] | peak saliva OT level [1, 5] | time of peak saliva OT level [1, 5] [min] | time of decrease of serum OT to baseline ([1]; healthy volunteer, n=1, 100 IU intranasal (OxyLuv), serum) [min] | time of peak urine OT excretion ([1]; healthy volunteer, n=1, 100 IU intranasal (OxyLuv), urine) [min] | Cmax [1, 6] [ng/mL] | Tmax [1, 6] [min] | Compound | change in level compared to pre-incubation level [2] [%] | stability in water (OT stability in water) | stability in urine after the initial drop [3] | OT degradation in plasma [4]
1 | 1 to 2 | 15 to 30 | 2 to 3 | 15 | 392,000 pg/mL | 15 | ≤ 60 | 30 | 0.08 | 15 | CC[C@H](C)[C@@H]1NC(=O)[C@H](Cc2ccc(O)cc2)NC(=O)[C@@H](N)CSSC[C@@H](C(=O)N2CCC[C@H]2C(=O)N[C@@H](CC(C)C)C(=O)NCC(N)=O)NC(=O)[C@H](CC(N)=O)NC(=O)[C@H](CCC(N)=O)NC1=O [OT, Oxytocin] | < 15 | remained stable | stayed at those low levels | little or no OT degradation
2 |  |  |  |  |  |  |  |  |  |  | OT-leucyl-d3-glycinamide-d2 [OT-d5] | < 15 | remained stable | stayed at those low levels | 
